In ChEMBL document CHEMBL3085730, “Skeletal hybridization and PfRIO-2 kinase modeling for synthesis of α-pyrone analogs as anti-malarial agent” (Eur J Med Chem, 2013):
Calls of active or inactive are those of the source. The rule behind the calls is not given here.

Legend:
Plasmodium falciparum [1] = experiment: Parasitocidal activity against ring-stage Plasmodium falciparum 3D7 assessed as minimum killing concentration incubated for 42 hrs followed by compound washout measured 72 hrs post infection in hematocrit; type: functional
Summary of the method: (§1)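 After drug exposure, compound removed and cultures washed 3 times with Albumax II-free RPMI-1640. Cultures then incubated a further 72 h in complete medium with fresh hematocrit. RBCs containing viable parasite counted on thin smear to class inhibition as parasitostatic or parasitocidal.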

Plasmodium falciparum [2] = experiment: Antimalarial activity against ring-stage Plasmodium falciparum 3D7 assessed as schizonticidal activity after 42 hrs; type: functional, organism-based; conditions: 3D7, 42 h
Summary of the method: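 Ring-stage P. falciparum 3D7-parasitised cells exposed to compound for 42 h. Blood smears scored for maturation of rings into trophozoites and schizonts. IC50 derived from schizont inhibition by regression analysis.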

Plasmodium falciparum [3] = experiment: Antimalarial activity against Plasmodium falciparum 3D7 assessed as intracellular ROS generation relative to untreated control; type: functional
Summary of the method: (§2)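 Parasite cultures treated with a sub-lethal concentration of compound. Intracellular ROS measured with the fluorescent probe 2',7'-dichlorofluorescein diacetate. Lipid peroxidation measured by a previously described method. Each index expressed as fold change ± SD versus untreated culture.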

Plasmodium falciparum [4] = experiment: Antimalarial activity against Plasmodium falciparum 3D7 assessed as lipid peroxidation after 48 hrs by spectrophotometry relative to untreated control; type: functional; summary of the method: as §2
Plasmodium falciparum [5] = experiment: Parasitostatic activity against ring-stage Plasmodium falciparum 3D7 assessed as minimum killing concentration incubated for 42 hrs followed by compound washout measured 72 hrs post infection in hematocrit; type: functional, organism-based; summary of the method: as §1

Row | SMILES | Activity (Plasmodium falciparum [1]) [µM] | IC50 (Plasmodium falciparum [2]) [nM] | fold change (FC) (Plasmodium falciparum [3]) | fold change (FC) (Plasmodium falciparum [4]) | Activity (Plasmodium falciparum [5])
1 | Cc1ccc(NC(=O)c2c(O)cc(-c3ccccc3)oc2=O)cc1 | 38.9 | 1420 |  |  | 
2 | O=C(Nc1ccc(Br)cc1)c1c(O)cc(-c2ccccc2)oc1=O | 3.9 | 750 |  |  | 
3 | Cc1ccc(NC(=O)c2c(N3CCCCC3)cc(-c3ccccc3)oc2=O)cc1 | 1 | 859 | 1.66 | 11.03 | 
4 | O=C(Nc1ccc(Br)cc1)c1c(N2CCCCC2)cc(-c2ccccc2)oc1=O | 0.21 | 337 | 1.87 | 4.49 | 
5 | O=C(Nc1ccc(O)cc1)c1c(N2CCCCC2)cc(-c2ccccc2)oc1=O | 1.99 | 765 | 1.2 | 9.03 | 
6 | COc1ccc(-c2cc(N3CCN(C)CC3)c(C(=O)Nc3ccc(O)cc3)c(=O)o2)cc1 |  | 1570 | 1.99 | 4.88 | inactive
7 | O=C(Nc1ccc(F)cc1)c1c(O)cc(-c2ccccc2)oc1=O | 2.39 | 900 |  |  | 
